Results as given in ChEMBL document CHEMBL2311383, “Discovery of piperazin-1-ylpyridazine-based potent and selective stearoyl-CoA desaturase-1 inhibitors for the treatment of obesity and metabolic syndrome” (J Med Chem, 2013).
Calls of active or inactive are those of the source. No cut-off for these calls is given here.

What was measured:
[1] = Apparent permeability from apical to basolateral side in human Caco2 cells; format: ADME, cell-based; details: Caco-2
How it was run: (§1)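 Caco-2 monolayers; apparent permeability a-to-b and b-to-a reported in 10⁻⁶ cm/s.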

[2] = tested on: Rattus norvegicus; experiment: In vivo inhibition of SCD1 in Lewis rat liver microsome at 1 mg/kg, po after 4 hrs
[3] = Metabolic stability in rat liver microsome after 30 mins by LC/MS/MS analysis; format: ADME; details: liver microsomes, read-out: Stability
How it was run: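 Compound incubated 30 min with rat liver microsomes; percent parent remaining by LC/MS/MS.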

[4] = biological target: T1, Acyl-CoA desaturase 1 (Mus musculus, UniProt P13516); experiment: Inhibition of SCD1 in ICR mouse liver microsome using [9,10 3H]- stearoyl-Coenzyme A substrate assessed as decreased production of tritiated water after 20 min by scintillation counting analysis
T1 sequence (P13516 whole entry): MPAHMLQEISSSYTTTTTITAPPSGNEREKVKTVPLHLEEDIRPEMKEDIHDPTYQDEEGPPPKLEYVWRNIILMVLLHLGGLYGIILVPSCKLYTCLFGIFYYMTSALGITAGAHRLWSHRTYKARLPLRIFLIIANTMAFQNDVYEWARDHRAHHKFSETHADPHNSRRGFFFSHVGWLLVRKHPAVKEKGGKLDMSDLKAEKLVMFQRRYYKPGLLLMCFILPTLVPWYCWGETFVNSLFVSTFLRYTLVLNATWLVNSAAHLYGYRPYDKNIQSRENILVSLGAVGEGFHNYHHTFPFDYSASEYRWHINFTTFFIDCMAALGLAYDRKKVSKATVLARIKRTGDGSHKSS

[5] = biological target: Acyl-CoA 6-desaturase (Rattus norvegicus) (UniProt Q9Z122); experiment: Inhibition of delta6 desaturase in Sprague-Dawley rat liver microsome using cis,cis-9,12-octadecadienoic acid substrate at 10 uM
Chain of Acyl-CoA 6-desaturase (Rattus norvegicus) (Q9Z122 whole entry, looked up): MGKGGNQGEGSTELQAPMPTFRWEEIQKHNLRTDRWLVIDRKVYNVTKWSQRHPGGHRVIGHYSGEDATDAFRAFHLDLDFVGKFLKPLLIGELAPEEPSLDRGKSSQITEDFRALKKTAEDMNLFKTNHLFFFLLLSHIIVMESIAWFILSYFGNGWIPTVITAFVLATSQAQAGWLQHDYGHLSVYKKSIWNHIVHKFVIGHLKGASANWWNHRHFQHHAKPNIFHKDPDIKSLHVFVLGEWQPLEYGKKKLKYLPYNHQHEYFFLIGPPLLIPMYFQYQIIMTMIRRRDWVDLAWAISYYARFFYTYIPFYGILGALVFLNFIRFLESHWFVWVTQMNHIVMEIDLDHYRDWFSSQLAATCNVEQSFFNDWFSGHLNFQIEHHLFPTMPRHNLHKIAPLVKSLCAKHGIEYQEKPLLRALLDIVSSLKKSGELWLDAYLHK

[6] = biological target: Acyl-CoA (8-3)-desaturase (Rattus norvegicus) (UniProt Q920R3); experiment: Inhibition of delta5 desaturase in Sprague-Dawley rat liver microsome at 10 uM; format: microsomes
Chain of Acyl-CoA (8-3)-desaturase (Rattus norvegicus) (Q920R3 whole entry, looked up): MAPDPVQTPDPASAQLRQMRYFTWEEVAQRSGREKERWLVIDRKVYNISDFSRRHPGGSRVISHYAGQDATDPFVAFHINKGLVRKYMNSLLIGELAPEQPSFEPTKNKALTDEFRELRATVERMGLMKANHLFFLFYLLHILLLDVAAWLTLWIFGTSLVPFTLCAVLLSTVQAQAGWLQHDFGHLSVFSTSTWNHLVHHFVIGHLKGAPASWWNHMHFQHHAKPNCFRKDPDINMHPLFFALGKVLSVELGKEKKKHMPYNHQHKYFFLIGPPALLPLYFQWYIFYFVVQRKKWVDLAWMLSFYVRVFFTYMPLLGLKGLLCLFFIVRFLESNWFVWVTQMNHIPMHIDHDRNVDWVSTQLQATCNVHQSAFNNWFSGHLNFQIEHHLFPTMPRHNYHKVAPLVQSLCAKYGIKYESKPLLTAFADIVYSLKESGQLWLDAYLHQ

[7] = Apparent permeability from basolateral to apical side in human Caco2 cells; format: ADME, cell-based; details: Caco-2; how it was run: as §1
[8] = Oral bioavailability in Lewis rat at 2 mg/kg; format: ADME, organism-based; details: in vivo
How it was run: (§2)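 Lewis rats, IV 3 mg/kg and PO 10 mg/kg unless otherwise stated (some at PO 5 mg/kg, IV 1 mg/kg, or IV 1/PO 2 mg/kg). At least two rats IV, three rats PO, averaged. Plasma t1/2 (h), AUC 0–∞ (μM·h), Vss (L/kg), clearance ((L/h)/kg), Cmax (μM), Tmax (h), oral bioavailability (%).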

[9] = Tmax in Lewis rat at 2 mg/kg, po; format: ADME, organism-based; design: dose 2 mg/kg, route oral; details: in vivo; how it was run: as §2
[10] = tested on: Rattus norvegicus; experiment: In vivo inhibition of SCD1 in Lewis rat liver microsome at 15 mg/kg, ip administered qd for 2 days; format: functional; details: 48 h, route intraperitoneal
How it was run: (§3)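 Lewis rats fed high-carbohydrate diet for one week, fasted 4 h, then dosed orally (0.1–1 mg/kg in 0.2% Tween 20/1% CMC; n = 4), killed 4 h later; ip arm 15 mg/kg once daily for two days. Liver microsomes prepared, SCD1 activity measured by tritiated water release from [9,10-3H]stearoyl-CoA. Mean ± SD of at least four rats.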

[11] = AUC (0 to infinity) in Lewis rat at 2 mg/kg, po; format: ADME, organism-based; design: time infinity, dose 2 mg/kg, route oral; details: plasma; how it was run: as §2
[12] = Clearance in Lewis rat at 1 mg/kg, iv; format: ADME, organism-based; design: dose 1 mg/kg, route intravenous; details: in vivo; how it was run: as §2
[13] = AUC (0 to infinity) in Lewis rat at 1 mg/kg, iv; format: ADME, organism-based; design: time infinity, dose 1 mg/kg, route intravenous; details: plasma; how it was run: as §2
[14] = Half life in Lewis rat at 1 mg/kg, iv; format: ADME, organism-based; design: dose 1 mg/kg, route intravenous; details: in vivo; how it was run: as §2
[15] = Volume of distribution at steady state in Lewis rat at 1 mg/kg, iv; format: ADME, organism-based; design: dose 1 mg/kg, route intravenous; details: in vivo, read-out: Vdss; how it was run: as §2
[16] = Cmax in Lewis rat at 2 mg/kg, po; format: ADME, organism-based; design: dose 2 mg/kg, route oral; details: in vivo; how it was run: as §2
[17] = biological target: T2, Stearoyl-CoA desaturase (Homo sapiens, UniProt O00767); experiment: Inhibition of SCD1 in human HepG2 cells using [14C]-stearate substrate assessed as decreased production of [14C]-oleic acid after 24 hrs; format: cell-based
T2 sequence (O00767 whole entry): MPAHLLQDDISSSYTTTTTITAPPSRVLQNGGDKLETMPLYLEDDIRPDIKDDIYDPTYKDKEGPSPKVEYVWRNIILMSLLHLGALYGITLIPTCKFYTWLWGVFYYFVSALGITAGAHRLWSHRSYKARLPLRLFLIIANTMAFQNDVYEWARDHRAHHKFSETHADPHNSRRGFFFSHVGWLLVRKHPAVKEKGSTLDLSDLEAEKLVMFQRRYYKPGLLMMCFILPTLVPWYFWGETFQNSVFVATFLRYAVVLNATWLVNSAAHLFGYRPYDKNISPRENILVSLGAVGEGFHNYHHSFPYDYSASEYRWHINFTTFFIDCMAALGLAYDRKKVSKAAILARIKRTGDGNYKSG

[18] = tested on: Rattus norvegicus; experiment: In vivo inhibition of SCD1 in Zucker-Fatty rat assessed as reduction of C16 plasma desaturation index at 1 mg/kg, po bid administered for 15 weeks; format: functional; details: 2520 h
How it was run: (§4)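 Plasma from Zucker fatty rats after 15 weeks oral 1 mg/kg twice daily. Lipids extracted by modified Folch, classes separated by TLC, hydrolyzed, derivatized and analyzed by GC against an internal standard. Desaturation index is the […] ratio for C16 and C18; n = 12, mean ± SEM.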

[19] = tested on: Rattus norvegicus; experiment: In vivo inhibition of SCD1 in po dosed Lewis rat liver microsome at 0.1 to 1 mg/kg after 4 hrs; format: functional, organism-based; how it was run: as §3
[20] = Cmax in Lewis rat at 10 mg/kg, po; format: ADME, organism-based; design: dose 10 mg/kg, route oral; details: in vivo; how it was run: as §2
[21] = Tmax in Lewis rat at 10 mg/kg, po; format: ADME, organism-based; design: dose 10 mg/kg, route oral; details: in vivo; how it was run: as §2
[22] = tested on: Rattus norvegicus; experiment: Antiobesity activity in Zucker-Fatty rat assessed as reduction in lean mass at 1 mg/kg, po bid administered for 15 weeks; format: functional, organism-based; design: dose 1 mg/kg
How it was run: (§5)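 Male Zucker fa/fa rats, 20 weeks old, chow ad libitum, 24 per group. Dosed orally twice daily (10 a.m., 4 p.m.) at 1 mg/kg for 15 weeks, suspended in 1% CMC/0.1% Tween 20/10% propylene glycol/water; vehicle controls. Body weight taken daily, change from day 0 over 12 weeks. At end: epididymal, retroperitoneal and mesenteric fat pads weighed; DEXA of carcass BMC, lean and fat mass; fat % = FM/(BMC+LM+FM); n = 12, mean ± SEM.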

[23] = tested on: Rattus norvegicus; experiment: In vivo inhibition of SCD1 in po dosed Lewis rat liver microsome after 4 hrs; format: functional; how it was run: as §3
[24] = tested on: Rattus norvegicus; experiment: Antiobesity activity in Zucker-Fatty rat assessed as reduction in total body weight at 1 mg/kg, po bid administered upto 12 weeks relative to vehicle-treated control; format: functional; design: scale not given: the % may be the effect or the level left; how it was run: as §5
[25] = tested on: Rattus norvegicus; experiment: Antiobesity activity in Zucker-Fatty rat assessed as reduction in combined visceral fat weight at 1 mg/kg, po bid administered for 15 weeks relative to vehicle-treated control; format: functional; design: scale not given: the % may be the effect or the level left; how it was run: as §5
[26] = tested on: Rattus norvegicus; experiment: In vivo inhibition of SCD1 in Zucker-Fatty rat assessed as reduction of C18 plasma desaturation index at 1 mg/kg, po bid administered for 15 weeks; format: functional; details: 2520 h; how it was run: as §4
[27] = tested on: Rattus norvegicus; experiment: Antiobesity activity in Zucker-Fatty rat assessed as reduction in body fat percentage at 1 mg/kg, po bid administered for 15 weeks relative to vehicle-treated control; format: functional; design: scale not given: the % may be the effect or the level left; how it was run: as §5
[28] = tested on: Rattus norvegicus; experiment: Antiobesity activity in Zucker-Fatty rat assessed as reduction in fat mass at 1 mg/kg, po bid administered for 15 weeks; format: functional; design: scale not given: the % may be the effect or the level left; how it was run: as §5
[29] = Oral bioavailability in Lewis rat at 10 mg/kg; format: ADME, organism-based; details: in vivo; how it was run: as §2
[30] = tested on: Rattus norvegicus; experiment: Antiobesity activity in Zucker-Fatty rat assessed as reduction in bone mineral content at 1 mg/kg, po bid administered for 15 weeks; format: functional, organism-based; design: dose 1 mg/kg; how it was run: as §5

O=C(Nc1ccc(Cl)cc1)c1ccc(N2CCN(C(=O)c3ccccc3C(F)(F)F)CC2)nn1
Papp A→B [1]: 2 ×10⁻⁶ cm/s
inhibition [2]: Active
remaining at 0.5 h [3]: 65%
IC50 [4]: 7 nM
inhibition [5]: inactive
inhibition [6]: inactive
Papp B→A [7]: 2 ×10⁻⁶ cm/s

O=C(Nc1nc2ccccc2[nH]1)c1ccc(N2CCN(C(=O)c3ccccc3C(F)(F)F)CC2)nn1
bioavailability [8]: 19%
Tmax [9]: 0.5 h
Papp A→B [1]: 25 ×10⁻⁶ cm/s
remaining at 0.5 h [3]: 92%
inhibition in vivo at 15 mg/kg [10]: < 30%
AUC(0-inf) [11]: 0.6 µM·h
clearance [12]: 21.7 mL/min/kg
IC50 [4]: 11 nM
AUC(0-inf) [13]: 1.6 µM·h
half-life [14]: 1.1 h
inhibition [5]: inactive
inhibition [6]: inactive
Vd [15]: 1.8 L/kg
Papp B→A [7]: 23 ×10⁻⁶ cm/s
Cmax [16]: 70 nM

Cc1cc(C(=O)N2CCN(c3ccc(C(=O)NCCC4CC4)nn3)CC2)c(C(F)(F)F)o1
Papp A→B [1]: 21 ×10⁻⁶ cm/s
remaining at 0.5 h [3]: 36%
inhibition in vivo at 15 mg/kg [10]: < 30%
IC50 [4]: 72 nM
IC50 [17]: 62 nM
inhibition [5]: inactive
inhibition [6]: inactive
Papp B→A [7]: 21 ×10⁻⁶ cm/s

O=C(NCCC1CC1)c1ccc(N2CCN(C(=O)c3cc(F)ccc3C(F)(F)F)CC2)nn1
Papp A→B [1]: 30 ×10⁻⁶ cm/s
remaining at 0.5 h [3]: 74%
inhibition in vivo at 15 mg/kg [10]: > 60%
inhibition in vivo at 1 mg/kg [18]: 73%
inhibition [19]: Dose-dependent effect
clearance [12]: 21.7 mL/min/kg
Cmax [20]: 900 nM
Tmax [21]: 3.3 h
Activity [22]: inactive
ED50 [23]: 0.8 mg/kg
IC50 [4]: 14 nM
Activity [24]: 36%
half-life [14]: 1.6 h
Activity [25]: 24%
inhibition [5]: inactive
inhibition in vivo at 1 mg/kg [26]: 61%
Activity [27]: 9%
inhibition [6]: inactive
Vd [15]: 2.7 L/kg
Papp B→A [7]: 30 ×10⁻⁶ cm/s
Activity [28]: 20%
bioavailability [29]: 49%
Activity [30]: inactive
